Assay results reported in ChEMBL document CHEMBL4732034, “Amino alcohol acrylonitriles as broad spectrum and tumour selective cytotoxic agents” (RSC Med Chem, 2021).
Each block holds one compound with its values, some of them ahead of it.

Assays:
U-87 MG = test: Cytotoxicity against human U87 cells assessed as growth inhibition measured after 72 hrs by SRB assay; format: functional, U-87MG ATCC
Outline: (§1)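 Cancer lines were kept in DMEM with 10% FBS and glutamine at 37 °C, 5% CO2, and seeded at 2500–4000 cells per well in duplicate. Compound (from 40 mM DMSO stocks) was added 24 h after plating and left for 72 h. Cells were TCA-fixed, stained with SRB and read at 540 nm. GI50 came from an eight-point dose-response, using the change from day-0 optical density, with three to four independent replicates.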

A2780 = test: Cytotoxicity against human A2780 cells assessed as growth inhibition measured after 72 hrs by SRB assay; format: functional; outline: as §1
NCI-H460 = test: Cytotoxicity against human H460 cells assessed as growth inhibition measured after 72 hrs by SRB assay; format: functional; outline: as §1
A-431 = test: Cytotoxicity against human A431 cells assessed as growth inhibition measured after 72 hrs by SRB assay; format: functional; outline: as §1
DU-145 = test: Cytotoxicity against human DU-145 cells assessed as growth inhibition measured after 72 hrs by SRB assay; format: functional; outline: as §1
BE(2)-C = test: Cytotoxicity against human BE2C cells assessed as growth inhibition measured after 72 hrs by SRB assay; format: functional; outline: as §1
[1] = Cytotoxicity against human SJG2 cells assessed as growth inhibition measured after 72 hrs by SRB assay; format: functional; conditions: SJ-G2; outline: as §1
MIA PaCa-2 = test: Cytotoxicity against human MIA cells assessed as growth inhibition measured after 72 hrs by SRB assay; format: functional; outline: as §1
HT-29 = test: Cytotoxicity against human HT29 cells assessed as growth inhibition measured after 72 hrs by SRB assay; format: functional; outline: as §1
MCF7 = test: Cytotoxicity against human MCF-7 cells assessed as growth inhibition measured after 72 hrs by SRB assay; format: functional; outline: as §1
[2] = Cytotoxicity against human MCF10A cells assessed as growth inhibition measured after 72 hrs by SRB assay; format: cell-based, MCF-10A
MDA-MB-468 = test: Cytotoxicity against human MDA-MB-468 cells assessed as growth inhibition measured after 72 hrs by SRB assay; format: functional; outline: as §1
T47D = test: Cytotoxicity against human T47D cells assessed as growth inhibition measured after 72 hrs by SRB assay; format: functional; outline: as §1
[3] = biological target: T1, Aryl hydrocarbon receptor (Homo sapiens, UniProt P35869); test: Activation of AhR in human HT29-Lucia cells expressing secreted Lucia luciferase reporter gene assessed as increase in receptor transactivation by measuring fold increase in reporter activity at 25 uM measured after 24 hrs by luciferase reporter gene assay relative to control; format: cell-based; conditions: HT-29, human, read-out: FC
T1 sequence (P35869 whole entry): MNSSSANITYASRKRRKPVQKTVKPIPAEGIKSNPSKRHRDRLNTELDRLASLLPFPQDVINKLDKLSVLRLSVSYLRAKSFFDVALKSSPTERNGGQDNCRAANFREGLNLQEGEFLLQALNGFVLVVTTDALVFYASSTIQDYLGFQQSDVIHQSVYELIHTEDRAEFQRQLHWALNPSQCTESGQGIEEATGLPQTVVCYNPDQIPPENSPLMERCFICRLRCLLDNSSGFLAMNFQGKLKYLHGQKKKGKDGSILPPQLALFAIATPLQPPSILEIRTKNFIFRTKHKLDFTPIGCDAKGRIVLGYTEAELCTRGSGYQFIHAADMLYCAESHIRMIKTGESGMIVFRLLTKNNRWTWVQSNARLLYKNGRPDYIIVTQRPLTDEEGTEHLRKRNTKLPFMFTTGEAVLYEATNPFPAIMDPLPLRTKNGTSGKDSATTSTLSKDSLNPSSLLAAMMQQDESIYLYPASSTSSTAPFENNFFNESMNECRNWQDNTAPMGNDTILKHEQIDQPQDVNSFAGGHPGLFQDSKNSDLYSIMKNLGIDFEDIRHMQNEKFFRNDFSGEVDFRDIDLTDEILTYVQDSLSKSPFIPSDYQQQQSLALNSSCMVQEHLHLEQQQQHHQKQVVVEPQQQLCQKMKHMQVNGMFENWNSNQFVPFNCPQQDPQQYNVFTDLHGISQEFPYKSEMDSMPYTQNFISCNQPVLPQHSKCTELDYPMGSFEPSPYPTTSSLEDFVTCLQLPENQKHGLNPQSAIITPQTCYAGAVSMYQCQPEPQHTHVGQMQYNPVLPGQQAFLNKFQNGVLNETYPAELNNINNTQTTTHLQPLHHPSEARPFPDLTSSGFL
Outline: (§2)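 HT29-Lucia cells (stable secreted Lucia luciferase reporter under a minimal promoter with the human CYP1A1 regulatory sequence, six DREs) were grown without antibiotics for 24 h before compound addition. At 24 and 48 h, supernatant was read by luminescence with QUANTI-Luc. Assays were run twice, and values are fold-change versus DMSO-treated cells. FICZ and CH223191 (5 μM) were included as controls.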

CYP1A1 = biological target: T2, CYP1A1 (Homo sapiens, UniProt P35869); test: Activation of AhR in human MDA-MB-468 cells assessed as fold increase in CYP1A1 mRNA expression at 5 uM measured after 8 hrs by qPCR assay relative to control; format: cell-based; conditions: read-out: FC
T2 sequence (P35869 whole entry): T1 sequence (P35869 whole entry)
Outline: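 MDA-MB-468 cells were exposed for 8 h, then total RNA was extracted. CYP1A1 was quantified by qPCR with β2M as reference: 95 °C for 5 min, then 40 cycles of 95 °C for 5 s and 60 °C for 10 s. Fold change was calculated by the comparative Ct method.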

[4] = Selectivity index, ratio of GI50 for human MCF10A cells to GI50 for human MCF-7 cells by SRB assay; format: toxicity; conditions: MCF10A cells versus MCF-7 cells, read-out: RatioGI50
Outline: (§3)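 Fold selectivity is the MCF10A GI50 divided by the cancer-line GI50. Each GI50 is from the 72 h SRB assay: eight-point dose-response, day-0 optical density baseline, three to four separate replicates.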

[5] = Selectivity index, ratio of GI50 for human MCF10A cells to GI50 for human MDA-MB-468 cells by SRB assay; format: toxicity; conditions: MCF10A cells versus MDA-MB-468 cells, read-out: RatioGI50; outline: as §3
[6] = Selectivity index, ratio of GI50 for human MCF10A cells to GI50 for human T47D cells by SRB assay; format: toxicity; conditions: MCF10A cells versus T47D cells, read-out: RatioGI50; outline: as §3
[7] = biological target: T1, Aryl hydrocarbon receptor; test: Activation of AhR in human HT29-Lucia cells expressing secreted Lucia luciferase reporter gene assessed as increase in receptor transactivation by measuring fold increase in reporter activity at 25 uM measured after 48 hrs by luciferase reporter gene assay relative to control; format: cell-based; conditions: HT-29, human, read-out: FC; outline: as §2
[8] = Selectivity index, ratio of GI50 for human MCF10A cells to GI50 for human A2780 cells by SRB assay; format: toxicity; conditions: MCF10A cells versus A2780 cells, read-out: RatioGI50; outline: as §3
[9] = Selectivity index, ratio of GI50 for human MCF10A cells to GI50 for human H460 cells by SRB assay; format: toxicity; conditions: MCF10A cells versus H460 cells, read-out: RatioGI50; outline: as §3
[10] = biological target: T1, Aryl hydrocarbon receptor; test: Activation of AhR in human HT29-Lucia cells expressing secreted Lucia luciferase reporter gene assessed as increase in receptor transactivation by measuring fold increase in reporter activity at 5 uM measured after 48 hrs by luciferase reporter gene assay relative to control; format: cell-based; conditions: HT-29, human, read-out: FC; outline: as §2
[11] = biological target: T1, Aryl hydrocarbon receptor; test: Activation of AhR in human HT29-Lucia cells expressing secreted Lucia luciferase reporter gene assessed as increase in receptor transactivation by measuring fold increase in reporter activity at 5 uM measured after 24 hrs by luciferase reporter gene assay relative to control; format: cell-based; conditions: HT-29, human, read-out: FC; outline: as §2

fold induction at 25 µM [3]: 1.69
fold induction at 8 h, 5 µM (CYP1A1): 7.6
fold induction at 25 µM [7]: 1.84
Compound: N#C/C(=C\c1ccc(OCC(O)CN2CCN(c3ccc(C#N)cc3)CC2)cc1)c1ccc(Cl)c(Cl)c1 (racemic)
GI50 (U-87 MG): > 50 µM
GI50 (A2780): 15 µM
GI50 (NCI-H460): > 50 µM
GI50 (A-431): 20 µM
GI50 (DU-145): 17 µM
GI50 (BE(2)-C): 31 µM
GI50 [1]: > 50 µM
GI50 (MIA PaCa-2): > 50 µM
GI50 (HT-29): 50 µM
GI50 (MCF7): 5.8 µM
GI50 at 72 h [2]: 47 µM
GI50 (MDA-MB-468): 6 µM
GI50 (T47D): 2.3 µM
selectivity ratio [4]: 8.1
selectivity ratio [5]: 7.8
selectivity ratio [6]: 20

Compound: N#C/C(=C\c1ccc(OCC(O)CN2CCN(c3ccc(Br)cc3)CC2)cc1)c1ccc(Cl)c(Cl)c1 (racemic)
GI50 (U-87 MG): > 50 µM
GI50 (A2780): 14 µM
GI50 (NCI-H460): > 50 µM
GI50 (A-431): > 50 µM
GI50 (DU-145): 31 µM
GI50 (BE(2)-C): 40 µM
GI50 [1]: 21 µM
GI50 (MIA PaCa-2): 57 µM
GI50 (HT-29): 16 µM
GI50 (MCF7): 24 µM
GI50 at 72 h [2]: 49 µM
selectivity ratio [8]: 3.5

Compound: N#C/C(=C\c1ccc(OCC(O)CN2CCN(c3ccccc3F)CC2)cc1)c1ccc(Cl)c(Cl)c1 (racemic)
GI50 (U-87 MG): 20 µM
GI50 (A2780): 17 µM
GI50 (NCI-H460): 1.6 µM
GI50 (A-431): 14 µM
GI50 (DU-145): 18 µM
GI50 (BE(2)-C): 21 µM
GI50 [1]: 18 µM
GI50 (MIA PaCa-2): 24 µM
GI50 (HT-29): 5.4 µM
GI50 (MCF7): 11 µM
GI50 at 72 h [2]: 15 µM
selectivity ratio [9]: 9.3

fold induction at 5 µM [10]: 4.82
fold induction at 5 µM [11]: 2.85
Compound: O=Cc1c2[nH]c3ccccc3c2cc2[nH]c3ccccc3c12

Compound: N#C/C(=C\c1ccc(OCC(O)CNc2ccccc2)cc1)c1ccc(Cl)c(Cl)c1 (racemic)
GI50 (U-87 MG): 26 µM
GI50 (A2780): 4.4 µM
GI50 (NCI-H460): 14 µM
GI50 (A-431): 16 µM
GI50 (DU-145): 22 µM
GI50 (BE(2)-C): 13 µM
GI50 [1]: 18 µM
GI50 (MIA PaCa-2): 17 µM
GI50 (HT-29): 10 µM
GI50 (MCF7): 13 µM
GI50 at 72 h [2]: 18 µM
selectivity ratio [8]: 4

fold induction at 5 µM [10]: 0.59
fold induction at 5 µM [11]: 0.69
Compound: Cc1ccccc1/N=N/c1ccc(NC(=O)c2ccnn2C)c(C)c1

Compound: CC(=O)N1CCN(CC(O)COc2ccc(/C=C(\C#N)c3ccc(Cl)c(Cl)c3)cc2)CC1 (racemic)
GI50 (U-87 MG): 21 µM
GI50 (A2780): 6.9 µM
GI50 (NCI-H460): 14 µM
GI50 (A-431): 10 µM
GI50 (DU-145): 15 µM
GI50 (BE(2)-C): 11 µM
GI50 [1]: 13 µM
GI50 (MIA PaCa-2): 16 µM
GI50 (HT-29): 8.6 µM
GI50 (MCF7): 5.3 µM
GI50 at 72 h [2]: 16 µM
GI50 (MDA-MB-468): 5.9 µM
GI50 (T47D): 6.8 µM
selectivity ratio [4]: 3
selectivity ratio [5]: 2.7
selectivity ratio [6]: 2.3
